Data on 24 compounds can be found in the M2OR odorant receptor database.

The first experiment concerns the target T1, Or5ar1 (Mus musculus) (UniProt Q8VGS3).
T1 sequence (whole entry): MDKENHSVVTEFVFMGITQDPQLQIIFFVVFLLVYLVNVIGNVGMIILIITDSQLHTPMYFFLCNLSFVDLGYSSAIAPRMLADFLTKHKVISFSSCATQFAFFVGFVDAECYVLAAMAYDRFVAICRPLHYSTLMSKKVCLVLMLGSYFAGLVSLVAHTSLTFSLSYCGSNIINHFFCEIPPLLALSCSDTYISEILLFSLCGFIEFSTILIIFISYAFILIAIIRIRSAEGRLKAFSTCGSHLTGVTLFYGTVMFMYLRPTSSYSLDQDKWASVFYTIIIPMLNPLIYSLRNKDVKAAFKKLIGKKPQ
Particulars: stereoisomer not certain. The gist of the method: (§1)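 Each entry records the cell line, G-protein, co-transfected protein and tags used. Methods varied with the source, often transient luciferase assays in mammalian cell lines. A receptor–molecule pair is called responsive (active) if the original authors judged its signal statistically different from baseline and non-responsive (inactive) otherwise.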
Regarding `COc1cnccn1`, the “odorant receptor agonist call” value is “inactive”.

With `CCCCCO`, the “odorant receptor agonist call” value was “inactive”. Still for that read-out and setting: as for `CCC(C(=O)O)c1ccccc1` (centres undefined), the entry is “inactive”; as for `CCCCCCC(=O)[O-].[H+]`, “inactive”; as for `CCCCOC(=O)C(C)OC(=O)CCC` (centres undefined), “inactive”. On the same count and under the same terms, as for `CCC(C)c1nccnc1OC` (centres undefined), the entry is “inactive”; as for `COc1nccnc1C(C)C`, “inactive”. On the same count and under the same terms, as for `CCc1nccnc1CC`, the entry is “inactive”; as for `CCc1ncc(C)nc1CC`, “inactive”. With `O=c1ccc2ccccc2o1`, the “odorant receptor agonist call” value was “inactive”.

A further experiment has as its target T2, Or5k16 (Mus musculus) (UniProt Q7TS48).
T2 sequence (whole entry): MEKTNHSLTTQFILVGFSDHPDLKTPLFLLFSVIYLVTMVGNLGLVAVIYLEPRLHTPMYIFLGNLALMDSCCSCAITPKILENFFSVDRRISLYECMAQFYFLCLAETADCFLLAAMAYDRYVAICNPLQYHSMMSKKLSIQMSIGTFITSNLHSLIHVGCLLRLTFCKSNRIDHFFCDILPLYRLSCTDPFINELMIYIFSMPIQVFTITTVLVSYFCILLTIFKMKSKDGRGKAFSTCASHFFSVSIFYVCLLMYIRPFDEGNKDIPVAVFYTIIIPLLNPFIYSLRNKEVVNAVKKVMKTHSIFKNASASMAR
The following applies: stereoisomer not certain. The gist of the method: as §1
For `COc1cnccn1`, the “odorant receptor agonist call” value was “inactive”. Same read-out and setting: for `COc1nccnc1CC(C)C` the value was “inactive”; for `CCc1nccnc1C`, “inactive”; for `CC(=O)c1cnccn1`, “inactive”. Same read-out and setting: for `CC1CCc2nccnc21` (centres undefined) the value was “inactive”. Same read-out and setting: as for `CCc1nccnc1OC`, the entry is “inactive”. On to `Cc1cncc(C)n1`, for which the “odorant receptor agonist call” value is “inactive”. With `C=Cc1cnccn1`, the “odorant receptor agonist call” value was “inactive”. Same read-out and setting: for `CCC(C)c1nccnc1OC` (centres undefined) the value was “inactive”. On to `Cc1nccnc1C`, for which the “odorant receptor agonist call” value was “inactive”. As for `CCc1nccnc1C(C)=O`, the “odorant receptor agonist call” value is “inactive”. As to `Cc1cnccn1`, the “odorant receptor agonist call” value was “inactive”.

`COc1nccnc1C(C)C`: the “odorant receptor agonist call” value is “inactive”. Still for that read-out and setting: for `CC(=O)c1nccnc1C` the value was “inactive”; for `CCc1nccnc1CC`, “inactive”.

`COC1=C(C)OC(C)C1=O` (centres undefined): the “odorant receptor agonist call” value was “inactive”.

`CCc1cnc(C)c(C)n1`: the “odorant receptor agonist call” value is “active”. In the case of `CCc1ncc(C)nc1CC`, the “odorant receptor agonist call” value was “inactive”. Turning to `Cc1cnc(C)cn1`, the “odorant receptor agonist call” value is “inactive”.
